# Paper PMC5420486 (Clinical cancer research : an official journal of the …, 2016)
# Entries after “also recorded” stand apart in the source; their conditions may differ.
# Key:
# [1] = tested on: Asian patients with advanced HCC; test: Phase I dose-escalation, standard 3+3 design; type: in vivo
# [2] = tested on: patients with advanced HCC; test: Safety assessment: adverse events graded by CTCAE v3.0; type: in vivo, human; settings: for Diarrhoea: treatment-related AE
# [3] = tested on: advanced hepatocellular carcinoma (HCC) patients; test: Anti-tumor activity and survival; type: in vivo, human
# [4] = Plasma pharmacokinetics, noncompartmental analysis; type: in vivo, human; settings: for Tmax: human, plasma, oral
# Outline: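 Patients were dosed orally once daily. Blood was drawn within 60 minutes predose and at 1, 2, 3, 4, 6, 8 and 24 h post dose on days 1 and 15, in both escalation and expansion cohorts. Cmax, Tmax, AUC0-24, AUC0-∞, T1/2, C24 and CL/F were derived from plasma test compound concentrations by noncompartmental analysis.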
# advanced HCC patients = test: Pharmacogenomic and exploratory biomarker subgroup analyses of TTP; type: in vivo, human; settings: 30 mg QD
# Outline: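 Advanced HCC patients took oral test compound once daily. For genotyping, venous blood DNA was typed at 20 SNPs in 14 candidate genes by Sanger sequencing or TaqMan assays. Circulating markers, including IL6, were measured by Searchlight at baseline (day 1). TTP ran from drug start to documented progression or death. Genotype was tested by time-to-event models with score (log-rank) test, unadjusted. Biomarkers were tested by proportional hazards regression, univariate and covariate-adjusted.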
# [5] = tested on: patients with other solid tumors; settings: other tumor types, predominantly non-Asian populations; cited from earlier work
# [6] = tested on: Asia-Pacific patients with HCC; settings: cited from earlier work
# [7] = 30 mg QD, RECIST population (n=38)
# [8] = 30 mg QD, mRECIST population (n=35)
compound,measurement,setting,value
COc1cc2c(Oc3ccc(NC(=O)C4(C(=O)Nc5ccc(F)cc5)CC4)cc3F)ccnc2cc1OCCCN1CCOCC1 [foretinib],maximum tolerated dose (MTD),"[1]; Asian patients with advanced HCC, oral, first-line",30 mg QD
same,dose-limiting toxicities (DLTs),[1]; in vivo,no DLTs
same,fatal events,[2]; 30 mg,three
same,relation of fatal events to study treatment,[2]; 30 mg,none of these events were considered related to study treatment
same,dose reductions due to an AE,[2]; 30 mg QD,no patients; also recorded: no dose reductions
same,Abdominal pain,"[2]; 30 mg QD, N=39, all patients",5 (12·8) n (%)
same,Cough,"[2]; 30 mg QD, N=39, all patients",6 (15·4) n (%)
same,Hypoalbuminaemia,"[2]; 30 mg QD, N=39, all patients",7 (17·9) n (%)
same,Insomnia,"[2]; 30 mg QD, N=39, all patients",6 (15·4) n (%)
same,Diarrhoea,"[2]; 30 mg QD, N=39, all patients",6 (15·4) n (%)
same,Abdominal pain,"[2]; 30 mg QD, N=39, grade 3",3 (7·7) n (%)
same,Cough,"[2]; 30 mg QD, N=39, grade 3",0 n (%)
same,Hypoalbuminaemia,"[2]; 30 mg QD, N=39, grade 3",5 (12.8) n (%)
same,Insomnia,"[2]; 30 mg QD, N=39, grade 3",1 (2.6) n (%)
same,Diarrhoea,"[2]; 30 mg QD, N=39, grade 3",0 n (%)
same,Abdominal pain,"[2]; 30 mg QD, N=39, grade 4",0 n (%)
same,Cough,"[2]; 30 mg QD, N=39, grade 4",0 n (%)
same,Hypoalbuminaemia,"[2]; 30 mg QD, N=39, grade 4",0 n (%)
same,Insomnia,"[2]; 30 mg QD, N=39, grade 4",0 n (%)
same,Oedema peripheral,"[2]; 30 mg QD, N=39, grade 4",1 (2.6) n (%)
same,Diarrhoea,"[2]; 30 mg QD, N=39, grade 4",0 n (%)
same,median time to progression (TTP),[3]; 30 mg QD,4.2 months
same,Disease stabilization rate,[3]; [7],24 (63·2) n (%)
same,Objective response rate,[3]; [7],3 (7·9) n (%)
same,Patients achieving best overall response: Complete response,[3]; [7],0 n (%)
same,Patients achieving best overall response: Disease progression,[3]; [7],14 (36.8) n (%)
same,Patients achieving best overall response: Partial response,[3]; [7],3 (7.9) n (%)
same,Patients achieving best overall response: Stable disease,[3]; [7],21 (55.3) n (%)
same,median overall survival (OS),"[3]; 30 mg QD, all enrolled patients treated at the MTD (N=39), Kaplan-Meier",15.7 months
same,Disease stabilization rate,"[3]; 30 mg QD, mRECIST",82.9%
same,median duration of response,"[3]; 30 mg QD, mRECIST",7.6 months
same,Disease stabilization rate,[3]; [8],29 (82·9) n (%)
same,Objective response rate,[3]; [8],8 (22·9) n (%)
same,Patients achieving best overall response: Complete response,[3]; [8],0 n (%)
same,Patients achieving best overall response: Disease progression,[3]; [8],6 (17·1) n (%)
same,Patients achieving best overall response: Partial response,[3]; [8],8 (22·9) n (%)
same,Patients achieving best overall response: Stable disease,[3]; [8],21 (60·0) n (%)
same,objective response rate (ORR),"[3]; 30 mg QD, mRECIST, 35 evaluable patients",22.9%
same,Patients achieving ≥50% reduction from baseline AFP,"[3]; 30 mg QD, patients with baseline AFP ≥200 ng/mL (n=15), mRECIST population",7 (46·7) n (%)
same,patients with a 50% decrease from baseline AFP at at least one time point,"[3]; 30 mg, baseline AFP ≥ 200 ng/mL",46.7%
same,patients achieving a PR,"[3]; 30 mg, mRECIST",eight
same,dose-proportionality assessment,"[4]; 30 to 45 mg, day 15",dose proportionality was not achieved
same,"oral clearance (CL/F), 45-mg dose compared with 30-mg dose","[4]; day 15, N=6, interpret with caution",50 % higher
same,Tmax,[4],3 to 3.5 h
same,Tmax,[4]; 30 mg,3 h
same,median TTP,advanced HCC patients; one or no copy of NR1I3/CAR CAT haplotype,≈ 6 months
same,median TTP,advanced HCC patients; two copies of NR1I3/CAR CAT haplotype,≈ 2 months
same,previously reported MTD,[5],60 mg QD
CNC(=O)c1cc(Oc2ccc(NC(=O)Nc3ccc(Cl)c(C(F)(F)F)c3)cc2)ccn1 [sorafenib],patients requiring dose reduction,[6]; Asia-Pacific patients with HCC,30.9%
same,median OS,[6]; pivotal Asia-Pacific sorafenib study,6.5 months
